From ChEMBL document CHEMBL5058577, “EUbOPEN Chemogenomics Library 2 (Multiplex)” (2022)

Test system: U2OS
Experiment: Multiplex assay against U2OS
Format: toxicity, cell-based
Settings: human
In short: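 Tubulin, mitochondrial-mass and membrane-permeability phenotypes are per cents of healthy-nucleus cells. Cells were gated by CellPathfinder machine learning into Hoechst high-intensity objects or normal cells, normal cells into healthy, pyknosed or fragmented nuclei, and pyknosed cells into mitotic or apoptotic. Before that, live cells stained at seeding with Hoechst33342, BioTracker Green Microtubule Cytoskeleton Dye, MitoTracker Red and Annexin V Alexa Fluor 680 were imaged on a CQ1 microscope at 37°C and 5% CO2 after compound addition.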

[1] = 12 h, 1 µM, compound concentration 1 uM, replicate 1
[2] = 12 h, 1 µM, compound concentration 1 uM, replicate 2
[3] = 12 h, 10 µM, compound concentration 10 uM, replicate 1
[4] = 12 h, 10 µM, compound concentration 10 uM, replicate 2
[5] = 24 h, 1 µM, compound concentration 1 uM, replicate 1
[6] = 24 h, 1 µM, compound concentration 1 uM, replicate 2
[7] = 24 h, 10 µM, compound concentration 10 uM, replicate 1
[8] = 24 h, 10 µM, compound concentration 10 uM, replicate 2
[9] = 48 h, 1 µM, compound concentration 1 uM, replicate 1
[10] = 48 h, 1 µM, compound concentration 1 uM, replicate 2
[11] = 48 h, 10 µM, compound concentration 10 uM, replicate 1
[12] = 48 h, 10 µM, compound concentration 10 uM, replicate 2

Cc1sc2c(c1C)C(c1ccc(Cl)cc1)=N[C@H](CC(=O)OC(C)(C)C)c1nnc(C)n1-2
Population Apoptotic (%) [1]: 81% | Population Fragmented Nuclei (%) [1]: 28% | Population Healthy Nuclei (%) [1]: 63% | Population Hoechst High Intensity Objects (%) [1]: 2% | Population Membrane Permeable-Phenotype (%) [1]: 7% | Population Mitochondria Different-Phenotype (%) [1]: 4% | Population Mitotic Cells (%) [1]: 18% | Population Normal (%) [1]: 97% | Population Pyknosed Nuclei (%) [1]: 8% | Population Tubulin-Different-Phenotype (%) [1]: 4% | Total Cell Count [1]: 256 | Population Apoptotic (%) [2]: 71% | Population Fragmented Nuclei (%) [2]: 16% | Population Healthy Nuclei (%) [2]: 77% | Population Hoechst High Intensity Objects (%) [2]: 4% | Population Mitochondria Different-Phenotype (%) [2]: 2% | Population Mitotic Cells (%) [2]: 28% | Population Normal (%) [2]: 95% | Population Pyknosed Nuclei (%) [2]: 6% | Total Cell Count [2]: 120 | Population Apoptotic (%) [3]: 51% | Population Fragmented Nuclei (%) [3]: 32% | Population Healthy Nuclei (%) [3]: 56% | Population Hoechst High Intensity Objects (%) [3]: 2% | Population Membrane Permeable-Phenotype (%) [3]: 42% | Population Mitochondria Different-Phenotype (%) [3]: 35% | Population Mitotic Cells (%) [3]: 48% | Population Normal (%) [3]: 97% | Population Pyknosed Nuclei (%) [3]: 11% | Population Tubulin-Different-Phenotype (%) [3]: 39% | Total Cell Count [3]: 240 | Population Apoptotic (%) [4]: 90% | Population Fragmented Nuclei (%) [4]: 22% | Population Healthy Nuclei (%) [4]: 68% | Population Hoechst High Intensity Objects (%) [4]: 0% | Population Membrane Permeable-Phenotype (%) [4]: 13% | Population Mitochondria Different-Phenotype (%) [4]: 24% | Population Mitotic Cells (%) [4]: 10% | Population Normal (%) [4]: 100% | Population Pyknosed Nuclei (%) [4]: 8% | Population Tubulin-Different-Phenotype (%) [4]: 11% | Total Cell Count [4]: 118 | Population Apoptotic (%) [5]: 77% | Population Fragmented Nuclei (%) [5]: 22% | Population Healthy Nuclei (%) [5]: 69% | Population Hoechst High Intensity Objects (%) [5]: 0% | Population Membrane Permeable-Phenotype (%) [5]: 5% | Population Mitochondria Different-Phenotype (%) [5]: 1% | Population Mitotic Cells (%) [5]: 22% | Population Normal (%) [5]: 99% | Population Pyknosed Nuclei (%) [5]: 7% | Population Tubulin-Different-Phenotype (%) [5]: 1% | Total Cell Count [5]: 280 | Population Apoptotic (%) [6]: 75% | Population Fragmented Nuclei (%) [6]: 20% | Population Healthy Nuclei (%) [6]: 70% | Population Hoechst High Intensity Objects (%) [6]: 3% | Population Mitochondria Different-Phenotype (%) [6]: 2% | Population Mitotic Cells (%) [6]: 25% | Population Normal (%) [6]: 96% | Population Pyknosed Nuclei (%) [6]: 8% | Population Tubulin-Different-Phenotype (%) [6]: 2% | Total Cell Count [6]: 149 | Population Apoptotic (%) [7]: 83% | Population Fragmented Nuclei (%) [7]: 29% | Population Healthy Nuclei (%) [7]: 57% | Population Hoechst High Intensity Objects (%) [7]: 2% | Population Membrane Permeable-Phenotype (%) [7]: 17% | Population Mitochondria Different-Phenotype (%) [7]: 17% | Population Mitotic Cells (%) [7]: 16% | Population Normal (%) [7]: 97% | Population Pyknosed Nuclei (%) [7]: 13% | Population Tubulin-Different-Phenotype (%) [7]: 8% | Total Cell Count [7]: 280 | Population Apoptotic (%) [8]: 76% | Population Fragmented Nuclei (%) [8]: 24% | Population Healthy Nuclei (%) [8]: 65% | Population Hoechst High Intensity Objects (%) [8]: 0% | Population Membrane Permeable-Phenotype (%) [8]: 7% | Population Mitochondria Different-Phenotype (%) [8]: 25% | Population Mitotic Cells (%) [8]: 23% | Population Normal (%) [8]: 99% | Population Pyknosed Nuclei (%) [8]: 10% | Population Tubulin-Different-Phenotype (%) [8]: 3% | Total Cell Count [8]: 130 | Population Apoptotic (%) [9]: 77% | Population Fragmented Nuclei (%) [9]: 20% | Population Healthy Nuclei (%) [9]: 72% | Population Hoechst High Intensity Objects (%) [9]: 1% | Population Membrane Permeable-Phenotype (%) [9]: 5% | Population Mitochondria Different-Phenotype (%) [9]: 2% | Population Mitotic Cells (%) [9]: 22% | Population Normal (%) [9]: 98% | Population Pyknosed Nuclei (%) [9]: 6% | Population Tubulin-Different-Phenotype (%) [9]: 2% | Total Cell Count [9]: 415 | Population Apoptotic (%) [10]: 96% | Population Fragmented Nuclei (%) [10]: 21% | Population Healthy Nuclei (%) [10]: 64% | Population Hoechst High Intensity Objects (%) [10]: 3% | Population Membrane Permeable-Phenotype (%) [10]: 7% | Population Mitochondria Different-Phenotype (%) [10]: 7% | Population Mitotic Cells (%) [10]: 3% | Population Normal (%) [10]: 96% | Population Pyknosed Nuclei (%) [10]: 14% | Population Tubulin-Different-Phenotype (%) [10]: 5% | Total Cell Count [10]: 228 | Population Apoptotic (%) [11]: 86% | Population Fragmented Nuclei (%) [11]: 23% | Population Healthy Nuclei (%) [11]: 57% | Population Hoechst High Intensity Objects (%) [11]: 2% | Population Membrane Permeable-Phenotype (%) [11]: 11% | Population Mitochondria Different-Phenotype (%) [11]: 7% | Population Mitotic Cells (%) [11]: 13% | Population Normal (%) [11]: 97% | Population Pyknosed Nuclei (%) [11]: 18% | Population Tubulin-Different-Phenotype (%) [11]: 5% | Total Cell Count [11]: 342 | Population Apoptotic (%) [12]: 89% | Population Fragmented Nuclei (%) [12]: 20% | Population Healthy Nuclei (%) [12]: 68% | Population Hoechst High Intensity Objects (%) [12]: 1% | Population Mitochondria Different-Phenotype (%) [12]: 8% | Population Mitotic Cells (%) [12]: 10% | Population Normal (%) [12]: 98% | Population Pyknosed Nuclei (%) [12]: 11% | Population Tubulin-Different-Phenotype (%) [12]: 3% | Total Cell Count [12]: 174
